Where “and” joins values, the source holds several entries; their conditions need not be identical. Identical values can stand only once.
What was measured:
Format in all cases: toxicity, cell-based
[1] = system: HEK-293T; assay: Multiplex assay against HEK293T; settings: human, number of replicates 2
Method in brief: (§1)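 With compound added, live cells were imaged on a CQ1 microscope at 37°C and 5% CO2; staining with Hoechst33342, BioTracker Green Microtubule Cytoskeleton Dye, MitoTracker Red and Annexin V Alexa Fluor 680 had been done at seeding. The CellPathfinder machine-learning gating scheme split cells into Hoechst high-intensity objects or normal cells, normal cells into healthy, pyknosed or fragmented nuclei, and pyknosed cells into mitotic or apoptotic. The tubulin, mitochondrial-mass and membrane-permeability phenotypes are per cents of healthy-nucleus cells.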

[2] = system: U2OS; assay: Multiplex assay against U2OS; settings: human, number of replicates 2; method in brief: as §1
[3] = system: Fibroblast; assay: Multiplex assay against human fibroblast; settings: number of replicates 2; method in brief: as §1
[4] = 12 h, 1 µM, compound concentration 1 uM
[5] = 12 h, 10 µM, compound concentration 10 uM
[6] = 24 h, 1 µM, compound concentration 1 uM
[7] = 24 h, 10 µM, compound concentration 10 uM
[8] = 48 h, 1 µM, compound concentration 1 uM
[9] = 48 h, 10 µM, compound concentration 10 uM

In the case of `CS(=O)(=O)c1ccc(C(=O)Nc2cccc(COc3ccc(Br)cc3CN3CCC[C@H](O)C3)c2)c(Cl)c1.O=CO`, the “Population Healthy Nuclei (%)” value [1, 4] is reported as 82%, the “Population Mitotic Cells (%)” value [1, 4] is reported as 45% and 44% and the “Total Cell Count” value [1, 4] is reported as 629 and 598. The “Population Healthy Nuclei (%)” value [1, 5] was 85% and 88%, the “Population Mitotic Cells (%)” value [1, 5] was 38% and 41% and the “Total Cell Count” value [1, 5] was 549 and 638. For the same compound, the “Population Healthy Nuclei (%)” value [1, 6] was 83% and 85%, the “Population Mitotic Cells (%)” value [1, 6] was 60% and 48% and the “Total Cell Count” value [1, 6] was 967 and 829. The “Population Healthy Nuclei (%)” value [1, 7] was 83% and 85%, the “Population Mitotic Cells (%)” value [1, 7] was 49% and 30% and the “Total Cell Count” value [1, 7] was 569 and 612. For the same compound, the “Population Healthy Nuclei (%)” value [1, 8] was 82% and 86%, the “Population Mitotic Cells (%)” value [1, 8] was 82% and 78% and the “Total Cell Count” value [1, 8] was 2080 and 1482. For the same compound, the “Population Healthy Nuclei (%)” value [1, 9] was 86% and 84%, the “Population Mitotic Cells (%)” value [1, 9] was 62% and 45% and the “Total Cell Count” value [1, 9] was 820 and 907. The “Population Healthy Nuclei (%)” value [2, 4] was 84% and 83%, the “Population Hoechst High Intensity Objects (%)” value [2, 4] was 0% and the “Population Pyknosed Nuclei (%)” value [2, 4] was 15%. For the same compound, the “Population Apoptotic (%)” value [2, 5] was 66% and 52%, the “Population Healthy Nuclei (%)” value [2, 5] was 69% and 75% and the “Population Hoechst High Intensity Objects (%)” value [2, 5] was 0%. The “Population Pyknosed Nuclei (%)” value [2, 5] was 15% and 18%, the “Population Healthy Nuclei (%)” value [2, 6] was 74% and 83% and the “Population Hoechst High Intensity Objects (%)” value [2, 6] was 0%. The “Population Apoptotic (%)” value [2, 7] was 90%, the “Population Healthy Nuclei (%)” value [2, 7] was 65% and 70% and the “Population Hoechst High Intensity Objects (%)” value [2, 7] was 0%. For the same compound, the “Population Apoptotic (%)” value [2, 8] was 77% and 76%, the “Population Healthy Nuclei (%)” value [2, 8] was 53% and 83% and the “Population Hoechst High Intensity Objects (%)” value [2, 8] was 0%. The “Population Pyknosed Nuclei (%)” value [2, 8] was 19%, the “Population Apoptotic (%)” value [2, 9] was 93% and 86% and the “Population Healthy Nuclei (%)” value [2, 9] was 43% and 57%. For the same compound, the “Population Hoechst High Intensity Objects (%)” value [2, 9] was 0%, the “Population Pyknosed Nuclei (%)” value [2, 9] was 34% and 29% and the “Population Healthy Nuclei (%)” value [3, 4] was 71% and 60%. For the same compound, the “Population Hoechst High Intensity Objects (%)” value [3, 4] was 0%, the “Population Mitotic Cells (%)” value [3, 4] was 55% and 58% and the “Population Pyknosed Nuclei (%)” value [3, 4] was 17% and 22%. For the same compound, the “Total Cell Count” value [3, 4] was 200 and 202, the “Population Healthy Nuclei (%)” value [3, 5] was 52% and 60% and the “Population Hoechst High Intensity Objects (%)” value [3, 5] was 0%. For the same compound, the “Population Mitotic Cells (%)” value [3, 5] was 49% and 62%, the “Population Pyknosed Nuclei (%)” value [3, 5] was 18% and the “Total Cell Count” value [3, 5] was 221 and 338. The “Population Healthy Nuclei (%)” value [3, 6] was 72% and 64%, the “Population Hoechst High Intensity Objects (%)” value [3, 6] was 0% and the “Population Mitotic Cells (%)” value [3, 6] was 38% and 53%. The “Population Pyknosed Nuclei (%)” value [3, 6] was 21%, the “Total Cell Count” value [3, 6] was 214 and 180 and the “Population Healthy Nuclei (%)” value [3, 7] was 50% and 65%. For the same compound, the “Population Hoechst High Intensity Objects (%)” value [3, 7] was 0%, the “Population Mitotic Cells (%)” value [3, 7] was 35% and 26% and the “Population Pyknosed Nuclei (%)” value [3, 7] was 21% and 12%. For the same compound, the “Total Cell Count” value [3, 7] was 261 and 390, the “Population Healthy Nuclei (%)” value [3, 8] was 73% and 72% and the “Population Hoechst High Intensity Objects (%)” value [3, 8] was 0%. For the same compound, the “Population Mitotic Cells (%)” value [3, 8] was 20% and 29%, the “Population Pyknosed Nuclei (%)” value [3, 8] was 12% and the “Total Cell Count” value [3, 8] was 198 and 185. For the same compound, the “Population Healthy Nuclei (%)” value [3, 9] was 54% and 63%, the “Population Hoechst High Intensity Objects (%)” value [3, 9] was 0% and the “Population Mitotic Cells (%)” value [3, 9] was 10% and 9%. For the same compound, the “Population Pyknosed Nuclei (%)” value [3, 9] was 7% and the “Total Cell Count” value [3, 9] was 285 and 416.

Source: ChEMBL document CHEMBL5303300, “EUbOPEN Chemogenomics Library - Multiplex” (2023)
